Assay results published in ChEMBL document CHEMBL2176911 (J Med Chem, 2012).
Activity calls are given as the source filed them. No cut-off for these calls is given here.

Columns and labels:
[1] = species on record: Mus musculus; experiment: Binding affinity to GSK3beta1 in mouse brain homogenate by Western blot analysis; format: tissue-based
How it was run: (§1)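 Bead pull-down from HT22 cell or mouse brain extracts, with ethanolamine beads lacking ligand as control. Specificity was tested by adding excess free inhibitor to the extracts before binding.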

[2] = target: Casein kinase II subunit beta (Mus musculus, UniProt P67871); experiment: Binding affinity to […] in mouse brain homogenate after 3 hrs by competition affinity chromatographic analysis; format: tissue-based
How it was run: (§2)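 Mouse brain lysate applied to a KinAffinity matrix of mixed immobilized broad-spectrum kinase inhibitors at highest loading density, with increasing concentrations of free inhibitor added. […] Separate titrations of the immobilized ligands gave BC50 values.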

[3] = tested on: HT-22; experiment: Downregulation of DYRK1A expression in mouse HT22 cells after 4 hrs by Western blot analysis; format: functional, cell-based
[4] = target: Dual specificity tyrosine-phosphorylation-regulated kinase 1A (Rattus norvegicus, UniProt Q63470); experiment: Inhibition of rat DYRK1A isolated from brain using KKISGRLSPIMTEQ as substrate and [gamma33P]ATP after 30 mins by scintillation counting
[5] = target: Glycogen synthase kinase-3 beta (Homo sapiens, UniProt P49841); experiment: Inhibition of human recombinant GSK3beta expressed in insect cells using YRRAAVPPSPSLSRHSSPHQ-phosphoS-EDEEE as substrate and [gamma33P]ATP after 30 mins by scintillation counting
[6] = tested on: HT-22; experiment: Binding affinity to GSK3beta2 in mouse HT22 cell lysate by Western blot analysis; format: cell-free; how it was run: as §1
[7] = target: Dual specificity tyrosine-phosphorylation-regulated kinase 1A (Mus musculus, UniProt Q61214); experiment: Binding affinity to DYRK1A in mouse brain homogenate after 3 hrs by competition affinity chromatographic analysis; format: tissue-based; how it was run: as §2
[8] = target: Glycogen synthase kinase-3 alpha (Mus musculus, UniProt Q2NL51); experiment: Binding affinity to GSK3A in mouse brain homogenate after 3 hrs by competition affinity chromatographic analysis; format: tissue-based; how it was run: as §2
[9] = tested on: HT-22; experiment: Neuroprotective activity against glutamate-induced toxicity in mouse HT22 cells after 24 hrs by MTS assay; format: functional, cell-based
[10] = target: Dual specificity tyrosine-phosphorylation-regulated kinase 1A (Mus musculus) (UniProt Q61214); experiment: Inhibition of DYRK1A isolated from mouse HT22 cells; format: cell-free; details: HT-22
[11] = target: CDK9/cyclin T1 (Homo sapiens, UniProt P50750); experiment: Inhibition of human recombinant CDK9/cyclin T expressed in insect cell using YSPTSPSYSPTSPSYSPTSPSKKKK as substrate and [gamma33P]ATP after 30 mins by scintillation counting
How it was run: (§3)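 Panel of purified kinases (recombinant from several species plus native enzymes), each assayed radiometrically over a range of inhibitor concentrations; IC50 in μM calculated from the dose-response curves.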

[12] = tested on: Brain; experiment: Toxicity against CD Sprague-Dawley rat brain expressing human APP at 0.03 to 3 uM after 3 hrs by fluorescence microscopic analysis; format: tissue-based; details: in vivo
[13] = target: T1, Dual specificity tyrosine-phosphorylation-regulated kinase 2 (Homo sapiens) (UniProt Q92630); experiment: Inhibition of human recombinant GST-tagged DYRK2 expressed in Escherichia coli using KKISGRLSPIMTEQ as substrate at 1 uM after 30 mins
T1 sequence (whole entry): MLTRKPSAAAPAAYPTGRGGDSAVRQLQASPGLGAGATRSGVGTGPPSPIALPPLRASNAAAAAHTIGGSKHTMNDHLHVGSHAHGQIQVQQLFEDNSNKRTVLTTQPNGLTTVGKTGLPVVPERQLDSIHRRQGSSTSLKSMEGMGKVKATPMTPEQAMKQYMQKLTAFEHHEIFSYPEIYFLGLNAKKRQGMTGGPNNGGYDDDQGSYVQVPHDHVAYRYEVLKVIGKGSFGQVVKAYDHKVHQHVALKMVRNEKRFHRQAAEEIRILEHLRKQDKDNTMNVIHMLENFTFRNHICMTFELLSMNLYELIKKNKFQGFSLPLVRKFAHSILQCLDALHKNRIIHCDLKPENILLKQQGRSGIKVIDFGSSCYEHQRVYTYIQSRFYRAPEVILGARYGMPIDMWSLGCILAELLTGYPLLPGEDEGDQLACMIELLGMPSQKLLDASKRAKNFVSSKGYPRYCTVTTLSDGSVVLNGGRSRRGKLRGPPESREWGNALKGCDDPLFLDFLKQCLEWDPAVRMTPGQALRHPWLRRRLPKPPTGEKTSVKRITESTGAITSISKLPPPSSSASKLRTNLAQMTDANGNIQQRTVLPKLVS

[14] = target: Protein VAC14 homolog (Mus musculus) (UniProt Q80WQ2); experiment: Binding affinity to VAC14 in mouse HT22 cell lysate by Western blot analysis; format: cell-free; details: HT-22; how it was run: as §1
[15] = target: Glycogen synthase kinase-3 alpha (Mus musculus) (UniProt Q2NL51); experiment: Binding affinity to GSK3alpha in mouse HT22 cell lysate by Western blot analysis; format: cell-free; details: HT-22; how it was run: as §1
[16] = target: Homeodomain-interacting protein kinase 2 (Homo sapiens) (UniProt Q9H2X6); experiment: Inhibition of human recombinant GST-tagged HIPK2 expressed in Escherichia coli at 10 uM after 30 mins
[17] = target: Dual specificity tyrosine-phosphorylation-regulated kinase 1A (Mus musculus) (UniProt Q61214); experiment: Binding affinity to DYRK1A in mouse HT22 cell lysate by Western blot analysis; format: cell-free; details: HT-22; how it was run: as §1
[18] = target: Dual specificity tyrosine-phosphorylation-regulated kinase 3 (Homo sapiens) (UniProt O43781); experiment: Inhibition of human recombinant GST-tagged DYRK3 expressed in Escherichia coli using KKISGRLSPIMTEQ as substrate at 10 uM after 30 mins
[19] = target: STE20-like serine/threonine-protein kinase (Mus musculus, UniProt O54988); experiment: Binding affinity to SLK1 in mouse brain homogenate after 3 hrs by competition affinity chromatographic analysis; format: tissue-based; how it was run: as §2
[20] = target: Protein VAC14 homolog (Mus musculus, UniProt Q80WQ2); experiment: Binding affinity to VAC14 in mouse brain homogenate after 3 hrs by competition affinity chromatographic analysis; format: tissue-based; how it was run: as §2
[21] = Inhibition of Plasmodium falciparum recombinant GSK3 expressed in Escherichia coli using YRRAAVPPSPSLSRHSSPHQ-phosphoS-EDEEE as substrate and [gamma33P]ATP after 30 mins by scintillation counting; how it was run: as §3
[22] = target: T1, Dual specificity tyrosine-phosphorylation-regulated kinase 2 (Homo sapiens); experiment: Inhibition of human recombinant GST-tagged DYRK2 expressed in Escherichia coli using KKISGRLSPIMTEQ as substrate at 10 uM after 30 mins
[23] = target: Mitogen-activated protein kinase 1 (Rattus norvegicus, UniProt P63086); experiment: Inhibition of rat recombinant ERK2 using Ets1 as substrate and [gamma33P]ATP as substrate after 30 mins by scintillation counting; how it was run: as §3
Mitogen-activated protein kinase 1, sequence (P63086 whole entry): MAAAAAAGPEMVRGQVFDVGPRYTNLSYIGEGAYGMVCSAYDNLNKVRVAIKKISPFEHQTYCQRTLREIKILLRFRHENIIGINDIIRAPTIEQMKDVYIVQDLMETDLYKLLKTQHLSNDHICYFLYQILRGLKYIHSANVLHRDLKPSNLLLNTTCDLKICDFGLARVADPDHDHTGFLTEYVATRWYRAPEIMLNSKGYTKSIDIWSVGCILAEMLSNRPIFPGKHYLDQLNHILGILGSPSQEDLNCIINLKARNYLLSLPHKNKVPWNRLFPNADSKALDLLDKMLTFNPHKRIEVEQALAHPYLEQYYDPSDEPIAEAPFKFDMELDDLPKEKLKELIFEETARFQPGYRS

Casein kinase II subunit beta, sequence (P67871 whole entry): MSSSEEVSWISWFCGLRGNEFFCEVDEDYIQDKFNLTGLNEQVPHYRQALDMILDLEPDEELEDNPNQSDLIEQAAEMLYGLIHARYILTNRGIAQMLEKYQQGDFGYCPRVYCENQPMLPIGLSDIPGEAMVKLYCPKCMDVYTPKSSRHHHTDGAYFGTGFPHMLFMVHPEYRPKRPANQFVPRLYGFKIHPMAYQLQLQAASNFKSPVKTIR
CDK9/cyclin T1, sequence (O60563 whole entry): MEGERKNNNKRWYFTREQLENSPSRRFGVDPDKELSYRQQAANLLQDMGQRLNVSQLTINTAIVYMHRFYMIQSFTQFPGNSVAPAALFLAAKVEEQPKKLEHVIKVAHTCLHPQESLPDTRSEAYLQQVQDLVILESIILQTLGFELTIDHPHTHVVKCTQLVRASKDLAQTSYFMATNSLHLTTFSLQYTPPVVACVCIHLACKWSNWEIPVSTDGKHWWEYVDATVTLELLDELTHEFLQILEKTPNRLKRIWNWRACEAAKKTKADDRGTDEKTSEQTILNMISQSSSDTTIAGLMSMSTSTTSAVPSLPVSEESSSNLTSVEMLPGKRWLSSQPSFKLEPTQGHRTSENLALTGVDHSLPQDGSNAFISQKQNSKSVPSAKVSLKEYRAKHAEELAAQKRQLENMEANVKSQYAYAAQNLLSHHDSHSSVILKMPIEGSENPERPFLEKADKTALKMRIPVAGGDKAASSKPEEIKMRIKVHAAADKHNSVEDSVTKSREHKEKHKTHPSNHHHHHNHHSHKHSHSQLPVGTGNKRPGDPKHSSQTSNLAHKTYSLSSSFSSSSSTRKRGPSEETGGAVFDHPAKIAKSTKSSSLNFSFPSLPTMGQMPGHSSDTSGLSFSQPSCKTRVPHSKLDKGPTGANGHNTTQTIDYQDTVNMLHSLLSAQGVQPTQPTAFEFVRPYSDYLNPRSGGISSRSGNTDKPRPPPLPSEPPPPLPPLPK
CDK9/cyclin T1, sequence (P50750 whole entry): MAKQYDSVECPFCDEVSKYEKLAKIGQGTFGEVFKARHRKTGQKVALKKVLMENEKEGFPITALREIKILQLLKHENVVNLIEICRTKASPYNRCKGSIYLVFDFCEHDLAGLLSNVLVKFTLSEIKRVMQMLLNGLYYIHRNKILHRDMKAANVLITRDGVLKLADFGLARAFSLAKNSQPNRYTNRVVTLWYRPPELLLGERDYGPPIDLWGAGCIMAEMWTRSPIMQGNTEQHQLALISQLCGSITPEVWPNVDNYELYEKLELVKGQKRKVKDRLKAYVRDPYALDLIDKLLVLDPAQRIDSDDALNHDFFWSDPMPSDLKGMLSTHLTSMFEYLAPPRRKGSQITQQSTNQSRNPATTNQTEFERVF
Glycogen synthase kinase-3 alpha, sequence (Q2NL51 whole entry): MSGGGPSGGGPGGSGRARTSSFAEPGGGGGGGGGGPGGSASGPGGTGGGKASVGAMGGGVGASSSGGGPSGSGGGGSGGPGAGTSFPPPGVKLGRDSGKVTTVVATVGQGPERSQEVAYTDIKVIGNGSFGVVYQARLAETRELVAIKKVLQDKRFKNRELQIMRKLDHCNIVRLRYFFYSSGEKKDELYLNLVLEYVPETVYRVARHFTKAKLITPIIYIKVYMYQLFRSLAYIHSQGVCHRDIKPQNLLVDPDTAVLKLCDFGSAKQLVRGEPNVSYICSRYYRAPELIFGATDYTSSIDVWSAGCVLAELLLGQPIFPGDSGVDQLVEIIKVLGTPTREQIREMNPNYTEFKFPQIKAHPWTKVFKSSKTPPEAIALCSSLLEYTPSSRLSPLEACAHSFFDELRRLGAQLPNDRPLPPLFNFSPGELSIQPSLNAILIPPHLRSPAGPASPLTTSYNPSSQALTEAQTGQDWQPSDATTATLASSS
Glycogen synthase kinase-3 alpha (Mus musculus), sequence (Q2NL51 whole entry): as above
Protein VAC14 homolog, sequence (Q80WQ2 whole entry): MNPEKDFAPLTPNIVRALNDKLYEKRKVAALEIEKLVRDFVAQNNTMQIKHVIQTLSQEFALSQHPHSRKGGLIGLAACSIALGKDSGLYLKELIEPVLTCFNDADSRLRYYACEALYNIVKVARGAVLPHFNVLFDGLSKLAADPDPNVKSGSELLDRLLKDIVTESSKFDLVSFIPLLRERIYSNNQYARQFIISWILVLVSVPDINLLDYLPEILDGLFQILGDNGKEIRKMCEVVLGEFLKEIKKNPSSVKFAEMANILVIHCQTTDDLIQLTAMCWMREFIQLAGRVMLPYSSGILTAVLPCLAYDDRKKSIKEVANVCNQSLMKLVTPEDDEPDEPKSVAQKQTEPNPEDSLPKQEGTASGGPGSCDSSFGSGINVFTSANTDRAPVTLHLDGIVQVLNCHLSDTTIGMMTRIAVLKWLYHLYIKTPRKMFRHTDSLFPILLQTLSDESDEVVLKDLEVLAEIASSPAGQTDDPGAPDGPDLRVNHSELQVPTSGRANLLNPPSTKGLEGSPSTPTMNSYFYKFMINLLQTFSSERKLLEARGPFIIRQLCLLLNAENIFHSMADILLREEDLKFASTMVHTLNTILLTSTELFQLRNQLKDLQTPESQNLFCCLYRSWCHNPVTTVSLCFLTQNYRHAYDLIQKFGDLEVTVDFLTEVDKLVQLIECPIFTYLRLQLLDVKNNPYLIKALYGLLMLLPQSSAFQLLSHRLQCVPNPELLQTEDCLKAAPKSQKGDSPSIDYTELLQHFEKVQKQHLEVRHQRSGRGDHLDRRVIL
Protein VAC14 homolog (Mus musculus), sequence (Q80WQ2 whole entry): as above
STE20-like serine/threonine-protein kinase, sequence (O54988 whole entry): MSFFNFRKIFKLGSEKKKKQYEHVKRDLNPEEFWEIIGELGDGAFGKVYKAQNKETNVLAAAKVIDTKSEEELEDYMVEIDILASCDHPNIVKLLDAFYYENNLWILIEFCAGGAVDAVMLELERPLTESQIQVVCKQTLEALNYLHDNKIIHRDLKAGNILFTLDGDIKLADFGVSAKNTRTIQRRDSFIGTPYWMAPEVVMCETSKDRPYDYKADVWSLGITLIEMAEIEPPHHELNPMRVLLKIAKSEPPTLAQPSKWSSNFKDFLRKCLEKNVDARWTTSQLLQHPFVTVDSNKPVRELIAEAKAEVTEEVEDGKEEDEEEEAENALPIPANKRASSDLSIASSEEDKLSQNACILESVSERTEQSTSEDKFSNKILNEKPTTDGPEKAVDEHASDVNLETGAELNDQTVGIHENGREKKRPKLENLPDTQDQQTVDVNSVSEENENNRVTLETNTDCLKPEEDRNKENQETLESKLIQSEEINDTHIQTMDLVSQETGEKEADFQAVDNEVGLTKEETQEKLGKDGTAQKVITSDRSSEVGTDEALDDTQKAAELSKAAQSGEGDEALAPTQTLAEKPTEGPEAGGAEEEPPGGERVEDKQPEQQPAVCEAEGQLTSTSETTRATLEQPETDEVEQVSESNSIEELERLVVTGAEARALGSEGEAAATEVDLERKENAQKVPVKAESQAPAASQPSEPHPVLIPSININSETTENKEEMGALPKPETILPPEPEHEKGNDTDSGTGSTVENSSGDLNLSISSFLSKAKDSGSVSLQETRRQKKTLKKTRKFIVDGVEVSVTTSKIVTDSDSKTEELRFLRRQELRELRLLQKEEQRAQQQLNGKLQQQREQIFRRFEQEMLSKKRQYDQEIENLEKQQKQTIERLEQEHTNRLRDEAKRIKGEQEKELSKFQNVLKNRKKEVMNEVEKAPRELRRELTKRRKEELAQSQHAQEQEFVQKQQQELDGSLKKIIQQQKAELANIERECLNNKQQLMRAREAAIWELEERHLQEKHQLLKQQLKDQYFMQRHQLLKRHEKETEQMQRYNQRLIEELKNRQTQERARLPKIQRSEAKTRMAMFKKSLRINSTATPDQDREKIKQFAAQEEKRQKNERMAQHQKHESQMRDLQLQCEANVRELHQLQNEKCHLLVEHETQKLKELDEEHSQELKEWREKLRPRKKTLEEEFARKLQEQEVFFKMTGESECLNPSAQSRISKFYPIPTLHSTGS
Glycogen synthase kinase-3 beta, sequence (P49841 whole entry): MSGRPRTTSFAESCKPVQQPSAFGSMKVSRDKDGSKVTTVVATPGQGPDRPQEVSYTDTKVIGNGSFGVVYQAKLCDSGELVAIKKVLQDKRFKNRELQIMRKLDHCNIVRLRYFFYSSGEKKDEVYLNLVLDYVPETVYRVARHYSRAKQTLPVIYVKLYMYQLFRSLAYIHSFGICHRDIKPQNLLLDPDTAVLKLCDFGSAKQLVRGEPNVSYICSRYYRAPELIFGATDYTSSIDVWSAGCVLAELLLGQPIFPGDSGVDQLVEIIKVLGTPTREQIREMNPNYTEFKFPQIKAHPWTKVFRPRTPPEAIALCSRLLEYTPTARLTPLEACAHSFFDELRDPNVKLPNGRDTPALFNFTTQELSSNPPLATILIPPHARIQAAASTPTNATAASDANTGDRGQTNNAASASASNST

O=C1NC(Nc2ccccc2)=N/C1=C\c1ccc2c(c1)OCO2
Activity [1]: Active | Kd(free) [2]: 382 nM | Activity [3]: inactive | IC50 [4]: 10 nM | IC50 [5]: 380 nM | Activity [6]: Active | Kd(free) [7]: 65 nM | Kd(free) [8]: 3274 nM | Activity [9]: Dose-dependent effect | inhibition [10]: Dose-dependent effect | IC50 [11]: 18000 nM | Activity [12]: Non-toxic | inhibition [13]: Active | Activity [14]: Active | Activity [15]: Active | inhibition [16]: Active | Activity [17]: Active | inhibition [18]: Active | Kd(free) [19]: 21 nM | Kd(free) [20]: 15265 nM | IC50 [21]: > 10000 nM | inhibition [22]: Active | IC50 [23]: > 30000 nM
